# Measured values: the RNAGym collection of RNA variant scans (doi:10.1002/anie.201605470)
# B1: Osa-1-4 twister ribozyme (parent)
# chain: CCGCCUAACACUGCCAAUGCCGGUCCCAAGCCCGGAUAAAAGUGGAGGGGGCGG
# Variants of: B1
# Experiment: self-cleavage, relative activity (ratio to wild type); higher = more cleavage; co-transcriptional
# Summary of the method: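 Relative activity is the fraction cleaved divided by that of the wild-type ribozyme. The library came from a DNA template for a 54-nucleotide Oryza sativa twister ribozyme, doped at the 48 positions downstream of the cleavage site with 97 % wild-type base and 1 % of each other base. After 2 h of in vitro transcription at 37 °C with co-transcriptional self-cleavage, the RNA was reverse-transcribed with a template-switching oligonucleotide, amplified by PCR and deep-sequenced, and reads with or without upstream sequence gave the cleavage status.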
row,Variant,self-cleavage
1,CCGCCUAACACUGCCAAUGCCGGUCCAAAGCCCGGAAAAAAGUGGAGGGGGCGG,0.26
2,CCGCCUAACACUGCCAAUGCCGGUCCAAAGCCCGGACAAAAGUGGAGGGGGCGG,0.32
3,CCGCCUAACACUGCCAAUGCCGGUCCAAAGCCCGGAUAAAAGUGGAGGGGGUGG,0.33
4,CCGCCUAACACUGCCAAUGCCGGUCCAAAGCCCGGAUAAAAGUGGAGGGGGGGG,0.25
5,CCGCCUAACACUGCCAAUGCCGGUCCAAAGCCCGGAUAAAAGUGGAGGGGGAGG,0.23
6,CCGCCUAACACUGCCAAUGCCGGUCCAAAGCCGGGAUAAAAGUGGAGGGGGCGG,0.04
7,CCGCCUAACACUGCCAAUGCCGGUCCAAAGCCUGGAUAAAAGUGGAGGGGGCGG,0.1
8,CCGCCUAACACUGCCAAUGCCGGUCCAAAGCCAGGAUAAAAGUGGAGGGGGCGG,0.09
9,CCGCCUAACACUGCCAAUGCCGGACUCAAGCCCGGAUAAAAGUGGAGGGGGCGG,0.06
10,CCGCCUAACACUGCCAAUGCCGGGCUCAAGCCCGGAUAAAAGUGGAGGGGGCGG,0.04
11,CCGCCUAACACUGCCAAUGCCGGCCUCAAGCCCGGAUAAAAGUGGAGGGGGCGG,0.07
12,CCGCCUAACACUGCCAAUGCCGGUCCAAAGCCCGGAUAAAAGUGGAGGGCGCGG,0.08
13,CCGCCUAACACUGCCAAUGCCGGUCCAAAGCCCGGAUAAAAGUGGAGGGAGCGG,0.22
14,CCGCCUAACACUGCCAAUGCCGGUCCAAAGCCCGGAUAAAAGUGGAGGGUGCGG,0.1
15,CCGCCUAACACUGCCAAAGCCGGUCCAAAGCCCGGAUAAAAGUGGAGGGGGCGG,0.27
16,CCGCCUAACACUGCCAACGCCGGUCCAAAGCCCGGAUAAAAGUGGAGGGGGCGG,0.26
17,CCGCCUAACACUGCCAAGGCCGGUCCAAAGCCCGGAUAAAAGUGGAGGGGGCGG,0.34
18,CCGCCUAACACUGCCAAUGCCGGUCCAAAGCCCGGAUAAAAGUGGAGUGGGCGG,0.04
19,CCGCCUAACACUGCCAAUGCCGGUCCAAAGCCCGGAUAAAAGUGGAGAGGGCGG,0.04
20,CCGCCUAACACUGCCAAUGCCGGUCCAAAGCCCGGAUAAAAGUGGAGCGGGCGG,0.05
21,CCGCCUAACACUGCCAAUGCCGGUCUCAAGCCCGGAUAAAAGUGGAGGGGGCUG,0.11
22,CCGCCUAACACUGCCAAUGCCGGUCUCAAGCCCGGACAAAAGUGGAGGGGGCGG,1
23,CCGCCUAACACUGCCAAUGCCGGUCUCAAGCCCGGAAAAAAGUGGAGGGGGCGG,0.79
24,CCGCCUAACACUGCCAAUGCCGGUCUCAAGCCCGGAGAAAAGUGGAGGGGGCGG,1.03

row,Variant,self-cleavage
1,CCGCCUAAGACUGCCAAUGCCGGUCCAAAGCCCGGAUAAAAGUGGAGGGGGCGG,0.1
2,CCGCCUAAUACUGCCAAUGCCGGUCCAAAGCCCGGAUAAAAGUGGAGGGGGCGG,0.07
3,CCGCCUAAAACUGCCAAUGCCGGUCCAAAGCCCGGAUAAAAGUGGAGGGGGCGG,0.09
4,CCGCCUAACACUGCCAAUGCCGGUCCAAAGCCCGGAUAAAAGUGGAGGAGGCGG,0.04
5,CCGCCUAACACUGCCAAUGCCGGUCCAAAGCCCGGAUAAAAGUGGAGGUGGCGG,0.04
6,CCGCCUAACACUGCCAAUGCCGGUCCAAAGCCCGGAUAAAAGUGGAGGCGGCGG,0.03
7,CCGCCUAACACUGCCAAUGCCGGUCCAAAGCCCGGAUAAAAGUGGAGGGGGCGG,0.37
8,CCGCCUAACACUGCCAAUGCCCGUCCAAAGCCCGGAUAAAAGUGGAGGGGGCGG,0.03
9,CCGCCUAACACUGCCAAUGCCUGUCCAAAGCCCGGAUAAAAGUGGAGGGGGCGG,0.06
10,CCGCCUAACACUGCCAAUGCCAGUCCAAAGCCCGGAUAAAAGUGGAGGGGGCGG,0.1
11,CCGCCUAACACUGCCAAUGCCGGUCCAAAGCCCGGAUAAAAGUGGAGGGGGCUG,0.06
12,CCGCCUAACACUGCCAAUGCCGGUCCAAAGCCCGGAUAAAAGUGGAGGGGGCCG,0.05
13,CCGCCUAACACUGCCAAUGCCGGUCCAAAGCCCGGAUAAAAGUGGAGGGGGCAG,0.09
14,CCGCCUAACACUGCCAAUGCCGGACCAAAGCCCGGAUAAAAGUGGAGGGGGCGG,0.04
15,CCGCCUAACACUGCCAAUGCCGGGCCAAAGCCCGGAUAAAAGUGGAGGGGGCGG,0.02
16,CCGCCUAACACUGCCAAUGCCGGCCCAAAGCCCGGAUAAAAGUGGAGGGGGCGG,0.06
17,CCGCCUAACACUGCCAAUGCCGGUCCAAAGCCCGGAUAAAAGUCGAGGGGGCGG,0.14
18,CCGCCUAACACUGCCAAUGCCGGUCCAAAGCCCGGAUAAAAGUUGAGGGGGCGG,0.14
19,CCGCCUAACACUGCCAAUGCCGGUCCAAAGCCCGGAUAAAAGUAGAGGGGGCGG,0.1
20,CCGCCUAACACUGCCAAGGCCGGUCUCAAGCCCGGAUAAAAGUGGAGGGGGCGG,0.93
21,CCGCCUAACACUGCCAACGCCGGUCUCAAGCCCGGAUAAAAGUGGAGGGGGCGG,0.88
22,CCGCCUAACACUGCCAAAGCCGGUCUCAAGCCCGGAUAAAAGUGGAGGGGGCGG,0.88
23,CCGCCUAACACUGCCAAUGCCGAUCCAAAGCCCGGAUAAAAGUGGAGGGGGCGG,0.06
24,CCGCCUAACACUGCCAAUGCCGCUCCAAAGCCCGGAUAAAAGUGGAGGGGGCGG,0.03
